An excerpt weighted towards active compounds, which were near 1.5% of everything screened.
VLA-4 inh: inhibition in a human VLA-4 binding assay; inhibition, % (about 7 µM as worked out from the volumes in the protocol); VLA-4 expressing cells, ligand binding flow cytometry; 330,000 compounds, 0.2% hits; AID 2557; P13612; in the data active = inhibition above about 50%
Target sequence (P13612 whole entry, looked up): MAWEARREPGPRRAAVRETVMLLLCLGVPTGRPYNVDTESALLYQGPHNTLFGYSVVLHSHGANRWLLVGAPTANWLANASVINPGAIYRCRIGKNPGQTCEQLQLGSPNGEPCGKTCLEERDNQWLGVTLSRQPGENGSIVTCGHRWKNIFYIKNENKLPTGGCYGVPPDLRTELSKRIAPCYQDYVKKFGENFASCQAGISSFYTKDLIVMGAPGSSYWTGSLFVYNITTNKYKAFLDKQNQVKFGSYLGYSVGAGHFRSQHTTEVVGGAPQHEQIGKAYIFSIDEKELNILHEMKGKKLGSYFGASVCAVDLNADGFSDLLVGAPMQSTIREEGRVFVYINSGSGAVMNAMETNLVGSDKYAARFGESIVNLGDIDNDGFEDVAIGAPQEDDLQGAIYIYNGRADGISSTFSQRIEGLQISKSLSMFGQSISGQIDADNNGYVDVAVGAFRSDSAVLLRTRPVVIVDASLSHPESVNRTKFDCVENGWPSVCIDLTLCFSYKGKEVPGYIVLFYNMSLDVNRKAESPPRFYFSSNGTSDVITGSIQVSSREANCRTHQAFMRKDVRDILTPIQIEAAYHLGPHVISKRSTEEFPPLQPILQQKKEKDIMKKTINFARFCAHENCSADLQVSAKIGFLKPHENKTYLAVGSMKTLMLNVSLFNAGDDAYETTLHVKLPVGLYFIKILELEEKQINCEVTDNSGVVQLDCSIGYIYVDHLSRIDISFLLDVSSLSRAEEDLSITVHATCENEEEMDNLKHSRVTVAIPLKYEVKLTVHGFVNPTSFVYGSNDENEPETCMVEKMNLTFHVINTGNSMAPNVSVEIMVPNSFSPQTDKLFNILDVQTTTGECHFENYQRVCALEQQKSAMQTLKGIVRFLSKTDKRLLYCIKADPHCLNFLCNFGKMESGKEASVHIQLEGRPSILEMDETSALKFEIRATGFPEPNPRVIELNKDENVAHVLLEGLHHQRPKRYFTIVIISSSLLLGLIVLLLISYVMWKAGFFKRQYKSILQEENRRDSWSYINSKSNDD
SENP1 FRET inh: inhibitors of human SENP1 SUMO protease catalytic domain. Q9P0U3. recombinant SENP1 catalytic domain, CyPet-SUMO1-YPet FRET cleavage. inhibition, % at 10 µM. 360,000 compounds, 0.21% hits;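 active = inhibition at least 30% at 10 µM, raw YFP signal under a set limit, fluorescence ratio 0.5 to 1.5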;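 note: 0% = enzyme with DMSO and 100% = no enzyme wells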
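Controls: no-enzyme wells low, DMSO-plus-enzyme wells high control. Test system: human recombinant His6-tagged SENP1 catalytic domain enzyme. Reagent: SFCypet-SUMO1-SFYpet FRET protein substrate, 25 nM final. Doses: one dose per compound, 10 µM, 0.5% DMSO. Detection: FRET, CFP and YFP emission. Timing: 50 min reaction at room temperature.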
Platelet DG rel: modulates dense granule release in human platelets. human platelet-rich plasma, SFLLRN dense granule ATP release, luminescence. inhibition, %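 (compounds screened at 7.5 µM in platelet-rich plasma)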. 300,000 compounds, 0.22% hits. AID 1663;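 active = mean replicate score, as percent of positive control, at or above 50; inconclusive = mean below 50 but at least one replicate at or above 50; inactive = mean and every replicate below 50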
Myeloid diff 2: promotes myeloid progenitor differentiation; ER-HoxA9 myeloid progenitors, lysozyme-GFP differentiation, flow cytometry; calls only at 10 µM; 360,000 compounds, 1% hits;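 active = normalized GFP-positive differentiation at or above the plate's own cutoff, the solvent-only control mean plus 3 SD; inconclusive = no clear call, values can overlap the other calls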;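 note: cells exposed to compound for four days before flow analysis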
VLA-4 allo CP: human VLA-4 allosteric modulation in cherry picked compounds | shares compounds with VLA-4 inh | U937 cells, HUTS-21 LIBS mAb binding, flow cytometry; LDV ligand present at threefold Kd | inhibition, % at 6.7 µM | 1,300 compounds, 2% hits | AID 2813; in the data active = inhibition above about 40%;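 note: 0% = ligand without compound and 100% = no ligand background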
Numbers without * were called inactive; i = inactive; u = inconclusive; x = not tested or not shown; + = active, no number; ! = not active in a repeat.

SMILES | VLA-4 inh | SENP1 FRET inh | Platelet DG rel | Myeloid diff 2 | others
CC1CCCCC1NC(=O)c1cccc(S(=O)(=O)N2CCN(Cc3ccccc3)CC2)c1 (stereo not given) | 16 | 2 | 0 | i
CCCC(=O)Nc1cccc(Oc2nc(C)cc(C)c2C#N)c1 | 89* | 0 | 0 | i | VLA-4 allo CP=1
CNc1nc(N(C)C)nc(N(C)C)n1 | 59* | 2 | -1 | i | VLA-4 allo CP=-5
COc1ccc(S(=O)(=O)N(C)CC(=O)NCc2ccccc2)cc1OC | 15 | 2 | 8 | i | VLA-4 allo CP=-1
C=CCN(CC=C)C(=S)NC(=O)c1ccc(OC)cc1 | 52* | 0 | 7 | i | VLA-4 allo CP=3
CCc1cccc(C)c1NC(=O)C1CCN(C(=O)c2ccc([N+](=O)[O-])cc2)CC1 | 56* | 1 | -3 | i | VLA-4 allo CP=1
O=C(Nc1ccccc1)Nc1ccncc1 | 62* | 0 | 3 | u | VLA-4 allo CP=-10
Cc1ccc(C(=O)C2CCN(C(=S)NCCCOC(C)C)CC2)cc1 | 4 | 4 | 0 | i
CCC(CC)NC(=O)Nc1ccc(F)c(Cl)c1 | 64* | 2 | 18 | i | VLA-4 allo CP=7
O=C(CNS(=O)(=O)c1ccc(Br)cc1)OCc1cc(=O)n2cc(Br)ccc2n1 | 46 | x | -1 | x | VLA-4 allo CP=-15
C=CCN=c1scc(-c2ccccc2)n1/N=C/c1ccccn1 | 18 | -38 | 1 | +
COC(=O)c1c[nH]c(=S)n1Cc1ccccc1 | x | 3 | x | i
O=C(NCc1ccco1)c1cccc2c1C(=O)c1ccc(N3CCC(Cc4ccccc4)CC3)cc1S2(=O)=O | -308 | -23 | x | i
COc1cc2c(cc1OC)C(c1ccc(Br)cc1)CC(=O)N2 (stereo not given) | 14 | 2 | 0 | i | VLA-4 allo CP=10
COc1cc2c(cc1NC(=O)c1ccc(C(C)(C)C)cc1)CCCC2 | 82* | 1 | -3 | i | VLA-4 allo CP=15
COc1cccc(-n2c(Cc3cc(=O)[nH]c(=O)[nH]3)nnc2SCC(=O)N2CCCC2)c1 | -8 | 19 | 1 | i | VLA-4 allo CP=15
O=C(NCCc1ccc(F)cc1)C1CCN(C(=O)Nc2ccccc2)CC1 | 58* | 0 | x | i | VLA-4 allo CP=0
COc1ccc(-c2nc(C)ncc2-c2ccc(Cl)cc2)c(O)c1 | 68* | 0 | -10 | i | VLA-4 allo CP=21
CC(C)(C)c1ccc(NS(=O)(=O)c2ccc(N)cc2)cc1 | 0 | 1 | 4 | i | VLA-4 allo CP=4
CCCCNc1nc2sc3c(c2c(=O)n1-c1cccc(Cl)c1)CCN(C)C3 | -11 | -39 | x | u
CC(C)CCN(CC(=O)NCc1ccc(F)cc1)S(=O)(=O)c1ccccc1F | 1 | 2 | 1 | i | VLA-4 allo CP=0
Cc1ccc(C)c(NC(=O)c2cc(S(=O)(=O)N3CCCCC3)ccc2N2CCOCC2)c1 | 51* | 0 | x | i | VLA-4 allo CP=4
CCN(C[C@H]1N[C@@](Cc2ccccc2)(C(=O)OC)[C@H]2C(=O)N(Cc3ccccc3)C(=O)[C@@H]12)S(=O)(=O)c1ccc(-c2ccccc2)cc1 | -27 | 0 | x | i | VLA-4 allo CP=-5
COc1ccccc1NC(=O)c1c(C)oc2c1CCCC2 | 93* | -2 | -1 | i | VLA-4 allo CP=4
CC(C)NC(=O)CCc1nnc(Cc2cccc(C(F)(F)F)c2)o1 | -10 | 0 | 3 | i
SMILES | VLA-4 inh | SENP1 FRET inh | Platelet DG rel | Myeloid diff 2 | others
Cc1cccc(N2CCN(C(=O)c3ccc(Cl)c(NC4=NC5CS(=O)(=O)CC5S4)c3)CC2C)c1 (stereo not given) | -14 | 0 | -2 | i | VLA-4 allo CP=-6
CNC(=O)C(=O)Nc1c(C)cc(C)cc1C | 43 | 1 | -5 | i | VLA-4 allo CP=-4
COc1cccc(-c2cc(C(=O)N3CCN(Cc4ccc5c(c4)OCO5)CC3)on2)c1 | 55* | 3 | 0 | i | VLA-4 allo CP=19
CCOC(=O)/C(=C\c1ccc(OC(F)F)cc1)C1=Nn2c(nnc2-c2ccc(Cl)cc2)SC1 | 60* | -1 | 4 | u | VLA-4 allo CP=51*
O=C(CSc1nc2ccccc2[nH]1)c1c[nH]c2ccccc12 | -4 | 3 | 0 | i
Cc1noc(C)c1COc1ccc(C(=O)NCCc2ccc(F)cc2)cc1 | 50* | 1 | x | i | VLA-4 allo CP=12
Nc1nc(=S)c2[nH]cnc2[nH]1 | 57* | -2 | x | u | VLA-4 allo CP=-2
CSc1ccc2c(c1)C(N1CCN(C)CC1)Cc1ccccc1S2 (stereo not given) | 55*! | 1 | 0 | i | VLA-4 allo CP=22
Cc1ccc(C(=O)N/C(=C\c2ccc(-c3ccc(Cl)cc3)o2)C(=O)NCCCN(C)C)cc1 | 8 | -3 | -1 | +
COc1ccc(C(=O)NC(C)c2nnc(SCC(=O)Nc3nc4ccccc4s3)n2C)cc1 (stereo not given) | -10 | -4 | -15 | i | VLA-4 allo CP=4
Cc1noc(C)c1COC(=O)c1ccc(F)c(S(=O)(=O)N2CCOCC2)c1 | -12 | 1 | x | i
COc1ccc(CC(=O)NNC(=O)CSc2ccc(C)cc2)cc1 | 53* | -1 | 3 | i | VLA-4 allo CP=4
CN(CC(=O)NCc1ccc(F)cc1)Cc1ccc(Br)cc1 | 11 | 1 | 6 | i
CCOC(=O)c1c(NC(=O)C2c3ccccc3Oc3ccccc32)sc(C(=O)N(CC)CC)c1C | -2 | -1 | -15 | i | VLA-4 allo CP=3
O=c1cc(C(F)(F)F)nc(-n2[nH]c3c(c2=O)CCCC3)[nH]1 | 50* | 6 | -2 | i | VLA-4 allo CP=-5
COc1ccc(NC(=O)C2CCN(C(=O)c3ccccc3)CC2)c(OC)c1 | 33 | 1 | x | i | VLA-4 allo CP=4
CCN1CCN(Cc2ccc(NC(=O)c3cc(NC(=O)N4CCNC4=O)cc(OC)c3)cc2C(F)(F)F)CC1 | 55* | 2 | -1 | i | VLA-4 allo CP=-2
CCn1cc(C2C(C(=O)Nc3cc(C)ccn3)=C(C)NC3=C2C(=O)CC(C)(C)C3)c(C)n1 (stereo not given) | -5 | -134 | -31 | i
COCCN1C=C2C(=O)C(C)(OC(=O)c3cccs3)C(=O)C=C2C=C1CCCC(=O)OC (stereo not given) | 50* | -21 | -11 | i | VLA-4 allo CP=-6
CC(C(=O)OCC(=O)Nc1ccc(S(N)(=O)=O)cc1)N1C(=O)c2ccccc2C1=O (stereo not given) | 3 | 3 | x | i
C[C@@H]1COC(=O)[C@H](CC(=O)OC(C)(C)C)C/C=C\C[C@@H](CC(=O)NCCO)C(=O)N1 | 13 | 1 | x | i
COC(=O)c1ccccc1NC(=O)C1CCN(C(=O)c2cc(OC)cc(OC)c2)CC1 | 5 | -1 | 2 | i | VLA-4 allo CP=-5
COc1ccc(C2=Nn3c(nnc3-c3ccc(OC)cc3)SC2)cc1 | 54* | 2 | 2 | i | VLA-4 allo CP=33
COc1ccc(OC)c(CNC(=O)Cc2c(C(=O)O)[nH]c3ccc(Cl)cc23)c1 | -14 | 2 | -2 | i
Cc1noc(C)c1CSc1ncnc2sc3c(c12)CCCCC3 | 42 | -27 | -10 | i | VLA-4 allo CP=0
CCOC(CNCc1cc(C)c2[nH]c3ccccc3c2c1C)OCC | x | 3 | x | i
CC1CCCN(C(=O)c2ccc3c(c2)OCCO3)C1 (stereo not given) | 50* | 2 | x | i | VLA-4 allo CP=-6
CCN(CC(=O)Nc1ccc(Br)cc1)C(=O)Cc1cccc(F)c1 | 7 | -9 | -4 | u
